The source of these data is ChEMBL document CHEMBL3351225, “Design, synthesis, and structure-activity and structure-pharmacokinetic relationship studies of novel [6,6,5] tricyclic fused oxazolidinones leading to the discovery of a potent, selective, and orally bioavailable FXa inhibitor” (J Med Chem, 2014).

SMILES strings stand for the structures. A value given as a limit tells only on which side of the number the result lay.

In data set [1] the test system is Plasma. Briefly: Anticoagulant activity in citrated rabbit plasma assessed as drug concentration required to double plasma clotting time preincubated for 10 mins at 37 degC by coagulometry. Type of data set: functional, Oryctolagus cuniculus. Put shortly:
(§1)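 Test compound or DMSO added to citrated rabbit plasma (3.8% sodium citrate, 10:90 v/v) and preincubated 10 min at 37 °C. PT and aPTT clotting times measured on a coagulometer with commercial kits. Activity expressed as the concentration needed to double plasma clotting time (CT2, μM).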

The subject of data set [2] is Plasma. Put plainly: Anticoagulant activity in citrated rabbit plasma assessed as activated partial thromboplastin time preincubated for 10 mins at 37 degC by coagulometry. Type of data set: functional, Oryctolagus cuniculus. Put shortly:
as §1

Data set [3] in a line: AUC (0 to infinity) in Sprague-Dawley rat at 9 mg/kg, po. Type of data set: ADME, organism-based. Set-up: time infinity, dose 9 mg/kg, route oral. The following applies: plasma. In short, it runs like this: (§2)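 Male Sprague-Dawley rats, 200−220 g, four per group. Vehicle was 5% DMSO + 5% Tween-80 in 90% saline. The reference drug was given in 10% DMSO + 10% Tween-80 + 80% PEG400 (40% solution in saline). Serial retrobulbar vein samples were quantified by LC-MS. Parameters came from noncompartmental analysis of mean plasma concentrations.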

A short description of data set [4]: AUC (0 to infinity) in Sprague-Dawley rat at 4.5 mg/kg, iv. Type of data set: ADME, organism-based. More on the design: time infinity, dose 4.5 mg/kg, route intravenous. The following applies: plasma. Put shortly: as §2
Data set [5] is described as follows: Plasma clearance in Sprague-Dawley rat at 4.5 mg/kg, iv. Set-up: dose 4.5 mg/kg, route intravenous. Type of data set: ADME, organism-based. Put shortly: as §2
The nature of data set [6]: Oral bioavailability in Sprague-Dawley rat at 9 mg/kg. The data set is classed as ADME, organism-based. The following applies: in vivo. Put shortly: as §2
A further data set addresses Coagulation factor X (Homo sapiens, UniProt P00742). Put plainly: Inhibition of human factor 10a using N-Z-D-Arg-Gly-Arg-pNA, S-2765 chromogenic substrate.
Data set [7] is described as follows: Cmax in Sprague-Dawley rat at 9 mg/kg, po. The data set is classed as ADME, organism-based. More on the design: dose 9 mg/kg, route oral. To be noted: in vivo. Put shortly:
as §2

The nature of data set [8]: Tmax in Sprague-Dawley rat at 9 mg/kg, po. Type of data set: ADME, organism-based. Set-up: dose 9 mg/kg, route oral. To be noted: in vivo. In short, it runs like this:
as §2

Data set [9] is described as follows: Elimination half life in Sprague-Dawley rat at 9 mg/kg, po. The data set is classed as ADME, organism-based. More on the design: dose 9 mg/kg, route oral. The following applies: in vivo, read-out: beta t1/2 (converted). In short, it runs like this:
as §2

Data set [10] can be described thus: Elimination half life in Sprague-Dawley rat at 4.5 mg/kg, iv. The data set is classed as ADME, organism-based. More on the design: dose 4.5 mg/kg, route intravenous. The following applies: in vivo, read-out: beta t1/2 (converted). Put shortly:
as §2

Data set [11] is described as follows: Volume of distribution at steady state in Sprague-Dawley rat at 4.5 mg/kg, iv. To be noted: in vivo, read-out: Vdss. More on the design: dose 4.5 mg/kg, route intravenous. Type of data set: ADME, organism-based. In short, it runs like this: as §2
The nature of data set [12]: Cmax in Sprague-Dawley rat at 10 mg/kg, po. Type of data set: ADME, organism-based. Set-up: dose 10 mg/kg, route oral. The following applies: in vivo. Put shortly: as §2
Data set [13] is described as follows: Tmax in Sprague-Dawley rat at 10 mg/kg, po. Type of data set: ADME, organism-based. More on the design: dose 10 mg/kg, route oral. To be noted: in vivo. In short, it runs like this: as §2
Data set [14] in a line: Elimination half life in Sprague-Dawley rat at 10 mg/kg, po. The data set is classed as ADME, organism-based. More on the design: dose 10 mg/kg, route oral. To be noted: in vivo, read-out: beta t1/2 (converted). Put shortly: as §2
Data set [15] in a line: Elimination half life in Sprague-Dawley rat at 3 mg/kg, iv. Type of data set: ADME, organism-based. Set-up: dose 3 mg/kg, route intravenous. The following applies: in vivo, read-out: beta t1/2 (converted). Put shortly:
as §2

Data set [16] in a line: AUC (0 to infinity) in Sprague-Dawley rat at 10 mg/kg, po. The data set is classed as ADME, organism-based. Set-up: time infinity, dose 10 mg/kg, route oral. The following applies: plasma. In short, it runs like this:
as §2

Data set [17] in a line: AUC (0 to infinity) in Sprague-Dawley rat at 3 mg/kg, iv. Type of data set: ADME, organism-based. Set-up: time infinity, dose 3 mg/kg, route intravenous. The following applies: plasma. Put shortly: as §2
Data set [18] is described as follows: Plasma clearance in Sprague-Dawley rat at 3 mg/kg, iv. The data set is classed as ADME, organism-based. More on the design: dose 3 mg/kg, route intravenous. Put shortly:
as §2

Data set [19] in a line: Volume of distribution at steady state in Sprague-Dawley rat at 3 mg/kg, iv. The data set is classed as ADME, organism-based. More on the design: dose 3 mg/kg, route intravenous. To be noted: in vivo, read-out: Vdss. Put shortly:
as §2

Data set [20] can be described thus: Oral bioavailability in Sprague-Dawley rat at 10 mg/kg. Type of data set: ADME, organism-based. The following applies: in vivo. Put shortly: as §2
The next data set concerns the target Prothrombin (Homo sapiens, UniProt P00734). Briefly: Inhibition of human factor 2a using L-pyro-Glu-Pro-ArgpNA, S-2366 chromogenic substrate. Put shortly: (§3)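 Human enzyme and inhibitor were premixed and preincubated, then the chromogenic substrate was added. Substrate levels: 300 μM S-2765 (FXa, trypsin); 200 μM S-2366 (FIIa); 2 mM S-2366 (FVIIa, FXIa). pNA release was monitored continuously at 405 nm for 20 min at 37 °C. IC50 was obtained by nonlinear regression.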

For another data set, the target named is T1, Coagulation factor VII (Homo sapiens, UniProt P08709).
T1 sequence (P08709 whole entry): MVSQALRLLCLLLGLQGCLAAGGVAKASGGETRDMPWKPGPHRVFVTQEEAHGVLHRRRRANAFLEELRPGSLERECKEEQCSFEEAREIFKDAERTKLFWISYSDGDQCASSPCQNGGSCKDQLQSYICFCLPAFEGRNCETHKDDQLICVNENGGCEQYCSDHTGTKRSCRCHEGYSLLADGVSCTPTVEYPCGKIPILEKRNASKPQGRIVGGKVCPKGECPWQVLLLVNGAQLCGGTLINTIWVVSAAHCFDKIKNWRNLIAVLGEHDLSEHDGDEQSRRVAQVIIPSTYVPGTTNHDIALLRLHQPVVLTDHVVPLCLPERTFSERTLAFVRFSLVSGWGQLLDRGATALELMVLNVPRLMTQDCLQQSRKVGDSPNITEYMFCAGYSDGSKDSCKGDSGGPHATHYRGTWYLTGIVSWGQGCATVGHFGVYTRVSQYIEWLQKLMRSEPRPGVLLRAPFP
Put plainly: Inhibition of human factor 7a using S-2366 chromogenic substrate. Put shortly:
as §3

The target in the next data set is Coagulation factor IX (Homo sapiens, UniProt P00740). Put plainly: Inhibition of human factor 9a using CH3SO2-(D)CHG Gly-Arg-pNA, Biophen-CS51 chromogenic substrate.
Coagulation factor IX, sequence (P00740 47-191 limits assumed): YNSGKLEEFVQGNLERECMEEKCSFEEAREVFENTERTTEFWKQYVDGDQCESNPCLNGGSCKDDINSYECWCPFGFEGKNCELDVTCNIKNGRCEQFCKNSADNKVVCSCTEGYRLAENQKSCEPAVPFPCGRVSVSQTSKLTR
Coagulation factor IX, sequence (P00740 227-461 limits assumed): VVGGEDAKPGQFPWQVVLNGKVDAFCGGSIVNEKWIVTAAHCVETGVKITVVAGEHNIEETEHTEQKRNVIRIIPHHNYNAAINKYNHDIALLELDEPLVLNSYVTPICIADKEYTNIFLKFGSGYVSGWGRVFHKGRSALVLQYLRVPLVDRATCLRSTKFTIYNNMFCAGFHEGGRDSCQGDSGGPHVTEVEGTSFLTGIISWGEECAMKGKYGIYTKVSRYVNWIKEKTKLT
The next data set has as its target Trypsin (Homo sapiens, UniProt P07477+P07478+P35030). Briefly: Inhibition of human trypsin using N-Z-D-Arg-Gly-Arg-pNA, S-2765 chromogenic substrate. Type of data set: protein assay. Put shortly:
as §3

For a further data set, the target named is Coagulation factor XI (Homo sapiens, UniProt P03951). Put plainly: Inhibition of human factor 11a using S-2366 chromogenic substrate. Put shortly: as §3
Coagulation factor XI, sequence (P03951 19-387 limits assumed): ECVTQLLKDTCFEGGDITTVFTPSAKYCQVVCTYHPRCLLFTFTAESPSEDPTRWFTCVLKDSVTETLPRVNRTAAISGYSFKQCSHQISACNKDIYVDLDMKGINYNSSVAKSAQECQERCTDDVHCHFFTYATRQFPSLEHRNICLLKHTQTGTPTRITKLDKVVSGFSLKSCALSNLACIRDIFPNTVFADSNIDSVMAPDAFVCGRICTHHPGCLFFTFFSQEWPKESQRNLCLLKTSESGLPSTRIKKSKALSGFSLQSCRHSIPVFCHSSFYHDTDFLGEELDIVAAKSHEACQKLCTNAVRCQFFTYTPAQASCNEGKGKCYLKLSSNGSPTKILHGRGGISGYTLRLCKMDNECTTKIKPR
Coagulation factor XI, sequence (P03951 388-625 limits assumed): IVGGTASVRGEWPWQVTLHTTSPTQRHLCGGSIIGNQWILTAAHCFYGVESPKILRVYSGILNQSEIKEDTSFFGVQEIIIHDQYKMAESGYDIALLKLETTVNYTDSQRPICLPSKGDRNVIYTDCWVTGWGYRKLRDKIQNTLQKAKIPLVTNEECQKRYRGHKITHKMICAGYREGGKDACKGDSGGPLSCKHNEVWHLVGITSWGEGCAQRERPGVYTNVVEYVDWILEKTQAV

Coagulation factor X, sequence (P00742 41-179 limits assumed): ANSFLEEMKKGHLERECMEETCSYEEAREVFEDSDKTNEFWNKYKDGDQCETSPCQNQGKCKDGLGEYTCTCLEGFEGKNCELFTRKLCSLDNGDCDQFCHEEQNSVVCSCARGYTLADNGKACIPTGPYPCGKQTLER
Coagulation factor X, sequence (P00742 235-488 limits assumed): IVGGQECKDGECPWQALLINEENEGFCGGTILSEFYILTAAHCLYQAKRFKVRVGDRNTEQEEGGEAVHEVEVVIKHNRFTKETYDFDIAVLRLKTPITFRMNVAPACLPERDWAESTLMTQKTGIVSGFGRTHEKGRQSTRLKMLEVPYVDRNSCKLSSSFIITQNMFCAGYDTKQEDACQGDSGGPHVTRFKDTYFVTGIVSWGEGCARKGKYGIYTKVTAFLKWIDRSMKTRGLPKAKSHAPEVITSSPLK

The AUC(0-inf) is the area under the concentration-time curve extrapolated to infinity. A low value points to less exposure. By clearance is commonly meant the volume of plasma or blood freed of the substance per unit of time. A lower clearance goes with inefficient removal. A word on the bioavailability: it is dose-corrected exposure relative to a reference, in per cent. Low readings indicate little systemic uptake, high ones much systemic uptake. Regarding `O=C(NC[C@@H]1OC(=O)N2c3ccc(N4CCCCC4=O)cc3OC[C@@H]12)c1ccc(Cl)s1`, in the data set on Plasma [1], the Activity was found to be 0.42 µM. For the same molecule, the 2aPTT in the data set on Plasma [2] worked out at 1.63 µM. Also, the AUC(0-inf) in [3] was determined as 28500 ng·h/mL; in data set [4], 33600 ng·h/mL. In data set [5], the clearance was 2.28 mL/min/kg. The bioavailability in [6] is 42%.

By IC50 is commonly meant the concentration that inhibits the measured activity by half. Read a low IC50 as higher potency. Usually Cmax stands for the peak of the concentration-time curve. By Tmax is commonly meant the time from dosing to the highest level. At Coagulation factor X, `CS(=O)(=O)c1ccccc1-c1ccc2c(c1)OC[C@H]1[C@H](CNC(=O)c3ccc(Cl)s3)OC(=O)N21` yielded an IC50 of 37.6 nM. The Activity in the data set with Plasma [1] was determined as 5.88 µM. Besides, in the data set with Plasma [2], the 2aPTT turned out to be 4.65 µM. The same molecule gave a peak concentration (Cmax) in [7] of 6760 ng/mL. Further, the Tmax in data set [8] was found to be 1 h. For the same molecule, the half-life in [9] was 1.43 h; in data set [10] it was 0.88 h. Besides, the AUC(0-inf) in data set [3] came out at 24500 ng·h/mL; in data set [4], 43900 ng·h/mL. The clearance in data set [5] is 1.72 mL/min/kg. In data set [11], the Vd amounted to 0.169 L/kg. Further, the bioavailability in data set [6] stood at 27.3%.

On to `NS(=O)(=O)c1ccccc1-c1ccc2c(c1)OC[C@H]1[C@H](CNC(=O)c3ccc(Cl)s3)OC(=O)N21`, for which the half-inhibitory concentration (IC50) against Coagulation factor X turned out to be 60.6 nM. In addition, in the data set with Plasma [1], the Activity turned out to be 4.58 µM. Besides, in the data set on Plasma [2], the 2aPTT is 4.86 µM. The Cmax in [12] was determined as 3630 ng/mL. For the same molecule, the Tmax in data set [13] stood at 1 h. The half-life in data set [14] was 1.65 h; in data set [15], 1.38 h. The total exposure AUC(0-inf) in data set [16] turned out to be 12300 ng·h/mL; in data set [17], 12200 ng·h/mL. The molecule also showed a clearance in data set [18] of 4.22 mL/min/kg. Besides, the Vd in data set [19] came to 0.35 L/kg. The bioavailability in [20] stood at 29%.

Consider `O=C(NC[C@@H]1OC(=O)N2c3ccc(N4CCOCC4=O)cc3OC[C@@H]12)c1ccc(Cl)cc1`, for which half-maximal inhibition at Coagulation factor X (IC50) required 160 nM. The Activity in the data set on Plasma [1] amounted to 1.06 µM. Also, in the data set on Plasma [2], the 2aPTT stood at 0.93 µM.

`O=C(NC[C@@H]1OC(=O)N2c3ccc(N4CCOCC4=O)cc3OC[C@@H]12)Nc1ccc(Cl)cc1` showed an IC50 on Coagulation factor X of 32.1 nM.

`O=C(NC[C@@H]1OC(=O)N2c3ccc(N4CCOCC4=O)cc3OC[C@@H]12)C(=O)Nc1ccc(Cl)s1` returned an IC50 on Coagulation factor X of 560 nM.

Take `O=C(NC[C@@H]1OC(=O)N2c3ccc(N4CCOCC4=O)cc3OC[C@@H]12)C(=O)Nc1ccc(Cl)cn1`: on Coagulation factor X, the IC50 was 1210 nM.

The molecule `O=C(NC[C@@H]1OC(=O)N2c3ccc(N4CCOCC4=O)cc3OC[C@@H]12)C(=O)Nc1ccc(Cl)cc1` had a 50% inhibitory concentration (IC50) at Coagulation factor X of 310 nM.

Molecule `O=C(Nc1ccc(Cl)s1)[C@@H]1OC(=O)N2c3ccc(N4CCOCC4=O)cc3OC[C@@H]12` returned an IC50 against Coagulation factor X greater than 100000 nM.

For `O=C(Nc1ccc(Cl)cn1)[C@@H]1OC(=O)N2c3ccc(N4CCOCC4=O)cc3OC[C@@H]12`, at Coagulation factor X, the IC50 was greater than 100000 nM.

As for `O=C(NC[C@@H]1OC(=O)N2c3ccc(N4CCOCC4=O)cc3SC[C@@H]12)c1ccc(Cl)s1`, the IC50 against Prothrombin was greater than 100000 nM; against Coagulation factor X, 2.51 nM; at Coagulation factor VII, greater than 100000 nM; against Coagulation factor IX, greater than 100000 nM; on Trypsin, greater than 100000 nM; against Coagulation factor XI, greater than 100000 nM. The Activity with Plasma [1] was 0.58 µM. Moreover, the 2aPTT with Plasma [2] worked out at 0.33 µM. Besides, the Cmax in data set [12] is 167 ng/mL. Further, the time to peak (Tmax) in data set [13] is 4 h. Also, the half-life in data set [14] was 3.15 h; in data set [15], 0.89 h. Also, the AUC(0-inf) in data set [16] was found to be 1480 ng·h/mL; in [17], 5700 ng·h/mL. The same molecule gave a clearance in [18] of 8.82 mL/min/kg. The Vd in data set [19] was 0.574 L/kg. In data set [20], this molecule yielded a bioavailability of 7.4%.
